Assay results gathered from unrelated publications.
GLP1R: Glucagon-like peptide 1 receptor (GLP1R, Homo sapiens, UniProt P43220)
DRD3: D(3) dopamine receptor (DRD3, Homo sapiens, UniProt P35462)
MDM4: Protein Mdm4 (MDM4, Homo sapiens, UniProt O15151)

Structure (SMILES)	target	assay	setting	endpoint	value
Cc1cccc(-c2ccnc3c(C(N)=O)cnn23)c1	Toll-like receptor 8 (TLR8, Homo sapiens, UniProt Q9NR97)	reporter gene		IC50	67 nM
CC(C)C[C@H](NC(=O)[C@H](Cc1c[nH]c2ccccc12)NC(=O)[C@H](C)NC(=O)[C@@H](NC(=O)[C@H](Cc1ccccc1)NC(=O)[C@H](CO)NC(=O)[C@H](CCC(N)=O)NC(=O)[C@H](C)NC(=O)[C@H](C)NC(=O)[C@H](CCC(N)=O)NC(=O)[C@H](CC(=O)O)NC(=O)[C@H](CCC(N)=O)NC(=O)[C@H](CC(C)C)NC(=O)[C@H](Cc1ccc(O)cc1)NC(=O)[C@H](CO)NC(=O)[C@H](CO)NC(=O)[C@@H](NC(=O)[C@H](CC(=O)O)NC(=O)[C@H](CO)NC(=O)[C@@H](NC(=O)[C@H](Cc1ccc(O)cc1)NC(=O)[C@@H](NC(=O)CNC(=O)[C@H](CCC(=O)O)NC(=O)[C@H](C)NC(=O)[C@@H](N)Cc1c[nH]cn1)[C@@H](C)O)[C@@H](C)O)C(C)C)C(C)C)C(=O)N[C@@H](CCCCN)C(=O)N[C@@H](CO)C(=O)NCC(=O)N[C@@H](CCC(N)=O)C(=O)N1CCC[C@H]1C(=O)O	GLP1R	reporter gene, agonist, luciferase		EC50	29.5 nM
O=C(Nc1cccc(-c2ccn3c(CC4CC4)nnc3c2C(F)(F)F)c1)c1ccc(S(=O)(=O)F)cc1	Metabotropic glutamate receptor 5 (GRM5, Homo sapiens, UniProt P41594)	calcium signal, agonist		EC50	> 50100 nM
CN(C)CCCN1c2ccccc2Sc2ccccc21	DRD3	ligand displacement, radioligand		IC50	75 nM
CCCc1cc2cc(-n3nc(C)c4c3CC(C)(C)CC4=O)cc(N[C@H]3CC[C@H](O)CC3)c2c(=O)[nH]1	Heat shock protein 75 kDa, mitochondrial (TRAP1, Homo sapiens, UniProt Q12931)	ligand displacement, FP		IC50	> 50000 nM
CC[C@H](C)[C@H](NC(=O)[C@H](Cc1ccccc1)NC(=O)[C@H](CCC(=O)O)NC(=O)[C@H](CCCCN)NC(=O)[C@H](C)NC(=O)[C@H](C)NC(=O)[C@H](CCC(N)=O)NC(=O)CNC(=O)[C@H](CCC(=O)O)NC(=O)[C@H](CC(C)C)NC(=O)[C@H](Cc1ccc(O)cc1)NC(=O)[C@H](CO)NC(=O)[C@@H](NC(=O)[C@@H](NC(=O)[C@H](CC(=O)O)NC(=O)[C@H](CO)NC(=O)[C@@H](NC(=O)[C@H](Cc1ccc(O)cc1)NC(=O)[C@@H](NC(=O)CNC(=O)[C@H](CCC(=O)O)NC(=O)[C@H](C)NC(=O)[C@@H](N)Cc1c[nH]cn1)[C@@H](C)O)[C@@H](C)O)[C@@H](C)CC)[C@@H](C)O)C(=O)N[C@@H](C)C(=O)N[C@@H](Cc1c[nH]c2ccccc12)C(=O)N[C@@H](CC(C)C)C(=O)N[C@H](C(=O)N[C@@H](CC(N)=O)C(=O)NCC(=O)N[C@@H](CCCNC(=N)N)C(=O)NCC(=O)O)C(C)C	GLP1R	reporter gene, agonist, luciferase		EC50	0.863 nM
Cc1cc(O)cc(C)c1C[C@H](N)C(=O)N[C@H](C)C(=O)NCC(=O)N[C@@H](Cc1ccc(Cl)cc1)C(=O)N(C)CCC[C@@]1(c2ccc(F)cc2)OCc2cc(C#N)ccc21	DRD3	ligand displacement, radioligand		Ki	890 nM
C[C@H]1COCCN1c1nc(NCc2cccnc2C(F)(F)F)c2cccnc2n1	A-type voltage-gated potassium channel KCND3 (KCND3, Homo sapiens, UniProt Q9UK17)	ion current, inhibitor		IC50	> 33000 nM
CC(C)[C@@H](Nc1nc(Cl)nc2c1ncn2[C@H]1[C@H](O)[C@H](O)[C@]2(CN)C[C@H]12)C1CC1	DRD3	ligand displacement, radioligand		Ki	3470 nM
CC(CCc1ccc(O)cc1)NCCc1ccc(O)c(O)c1 (stereo not shown)	DRD3	ligand displacement, radioligand		IC50	530 nM
CCN(CC)c1ccc(/C=N/NC(=O)c2ccc(O)cc2)cc1	Protein smoothened (SMO, Homo sapiens, UniProt Q99835)	ligand displacement		IC50	100 nM
CC(C)[C@@H]1NC(=O)[C@H](CO)NC(=O)[C@H](CO)NC(=O)[C@H](CO)N(C)C(=O)[C@H](CC(=O)O)NC(=O)[C@H](CO)NC(=O)[C@H](Cc2ccccc2)NC(=O)CSC[C@@H](C(=O)NCC(N)=O)NC(=O)[C@H](CC(N)=O)NC(=O)[C@H](CCCNC(=N)N)NC(=O)[C@H](Cc2ccc(-c3ccccc3)cc2)NC(=O)[C@H](Cc2ccc(-c3ccccc3)cc2)NC(=O)[C@H](CC(N)=O)NC(=O)[C@@H]2CCCN2C1=O	MDM4	ligand displacement, TR-FRET		Ki	740 nM
CC[C@H](C)[C@H](NC(=O)[C@H](CO)NC(=O)[C@H](CC(=O)O)NC(=O)[C@H](CC(C)C)NC(=O)[C@@H](NC(=O)[C@H](CCCCN)NC(=O)[C@H](CC(N)=O)NC(=O)[C@@H](NC(=O)[C@H](CC(=O)O)NC(=O)[C@H](CO)NC(=O)[C@@H](NC(=O)[C@H](Cc1ccccc1)NC(=O)[C@H](CO)NC(=O)CNC(=O)[C@H](CC(=O)O)NC(=O)[C@@H](NC(=O)[C@@H](N)Cc1c[nH]cn1)C(C)C)[C@@H](C)O)C(C)C)C(C)C)C(=O)N[C@@H](C)C(=O)N[C@@H](C)C(=O)N[C@@H](CCCCN)C(=O)N[C@@H](CCC(=O)O)C(=O)N[C@@H](Cc1ccc(O)cc1)C(=O)N[C@@H](CC(C)C)C(=O)N[C@@H](CCC(N)=O)C(=O)N[C@@H](Cc1c[nH]c2ccccc12)C(=O)N[C@H](C(=O)N[C@@H](CCSC)C(=O)N[C@@H](CC(N)=O)C(=O)N[C@@H](CO)C(=O)N[C@@H](CCCCN)C(=O)N[C@@H](C)C(=O)N[C@@H](CO)C(=O)NCC(=O)O)C(C)C	GLP1R	reporter gene, agonist, luciferase		EC50	3.64 nM
CO/N=C1\C[C@]2(C[C@@H]3C[C@@H](C/C=C(\C)C[C@@H](C)/C=C/C=C4\CO[C@@H]5[C@H](O)C(C)=C[C@@H](C(=O)O3)[C@]45O)O2)O[C@H](/C(C)=C/C(C)C)[C@H]1C	Nuclear receptor subfamily 1 group I member 3 (Homo sapiens, UniProt Q14994)	reporter gene, antagonist		IC50	44100 nM
CCCC[C@@H](NC(=O)[C@@H](N)Cc1ccc(O)cc1)C(=O)NCC(=O)N[C@@H](Cc1ccc(F)cc1)C(=O)N(C)CCC[C@@]1(c2ccc(F)cc2)OCc2cc(C#N)ccc21	DRD3	ligand displacement, radioligand		Ki	4300 nM
O=C(O[C@@H]1Cc2c(O)cc(O)cc2O[C@@H]1c1cc(O)c(O)c(O)c1)c1cc(O)c(O)c(O)c1	Maltase-glucoamylase (Homo sapiens, UniProt O43451)	enzyme activity, inhibitor		Ki	5930 nM
CP(=O)(O)CCC(N)C(=O)O (racemic)	Glutamine synthetase (glnA, Escherichia coli K-12, UniProt P0A9C5)	enzyme activity, inhibitor		Ki	800 nM
CC(C)[C@@H]1NC(=O)[C@H](CO)NC(=O)[C@H](CO)NC(=O)[C@H](CO)N(C)C(=O)[C@H](CC(=O)O)NC(=O)[C@H](CO)NC(=O)[C@H](Cc2ccccc2)NC(=O)CSC[C@@H](C(=O)NCC(N)=O)NC(=O)[C@H](CC(N)=O)NC(=O)[C@H](CCCNC(=N)N)NC(=O)[C@H](C)NC(=O)[C@H](Cc2ccc(-c3ccccc3)cc2)NC(=O)[C@H](CC(N)=O)NC(=O)[C@@H]2CCCN2C1=O	MDM4	ligand displacement, TR-FRET		IC50	> 10000 nM
CC[C@H](C)[C@H](NC(=O)[C@H](Cc1ccccc1)NC(=O)[C@H](CC(=O)O)NC(=O)[C@H](CCCCN)NC(=O)[C@H](C)NC(=O)[C@H](C)NC(=O)[C@H](CCC(N)=O)NC(=O)CNC(=O)[C@H](CCC(=O)O)NC(=O)[C@H](CC(C)C)NC(=O)[C@H](Cc1ccc(O)cc1)NC(=O)[C@H](CO)NC(=O)[C@H](CO)NC(=O)[C@@H](NC(=O)[C@H](CC(=O)O)NC(=O)[C@H](CO)NC(=O)[C@@H](NC(=O)[C@H](Cc1ccc(O)cc1)NC(=O)[C@@H](NC(=O)CNC(=O)[C@H](CC(=O)O)NC(=O)[C@H](C)NC(=O)[C@@H](N)Cc1c[nH]cn1)[C@@H](C)O)[C@@H](C)O)[C@@H](C)CC)C(=O)N[C@@H](C)C(=O)N[C@@H](Cc1c[nH]c2ccccc12)C(=O)N[C@@H](CC(C)C)C(=O)N[C@@H](CCSC)C(=O)N[C@@H](CC(N)=O)C(=O)NCC(=O)N[C@@H](CCCNC(=N)N)C(=O)NCC(=O)O	GLP1R	reporter gene, agonist, luciferase		EC50	0.583 nM
CSCC[C@H](NC(=O)[C@H](CCC(=O)O)NC(=O)[C@@H]1CCCN1C(=O)[C@@H](NC(=O)[C@@H]1CCCN1)[C@@H](C)O)C(=O)N[C@@H](CCCNC(=N)N)C(=O)N[C@@H](CCC(=O)O)C(=O)N[C@@H](CCCCN)C(=O)N[C@@H](CC(C)C)C(=O)N[C@H]1CSSC[C@@H]2NC(=O)[C@@H](NC(=O)[C@H](CC(C)C)NC(=O)[C@@H](NC(=O)[C@H](CCC(N)=O)NC(=O)[C@H](CC(C)C)NC(=O)[C@H](CC(=O)O)NC(=O)[C@@H]3CCC(=O)N3)[C@@H](C)O)CSSC[C@H](NC(=O)CNC(=O)[C@H](CO)NC(=O)[C@H](CC(C)C)NC2=O)C(=O)N[C@@H]([C@@H](C)O)C(=O)N[C@@H](CCC(N)=O)C(=O)N[C@@H](CCC(N)=O)C(=O)N[C@@H](CC(=O)O)C(=O)N[C@@H](CC(C)C)C(=O)N[C@@H](CC(C)C)C(=O)N[C@@H]([C@@H](C)O)C(=O)N[C@@H](CC(C)C)C(=O)N[C@H](C(=O)N2CCC[C@H]2C(=O)N[C@@H](Cc2ccc(O)cc2)C(=O)O)CSSC[C@@H](C(=O)NCC(=O)NCC(=O)N2CCC[C@H]2C(=O)N[C@@H](CCCNC(=N)N)C(=O)N[C@@H](Cc2c[nH]c3ccccc23)C(=O)N[C@@H](CO)C(=O)N[C@H](C(=O)N[C@@H](CCC(=O)O)C(=O)N[C@@H](C)C(=O)O)[C@@H](C)O)NC(=O)[C@H](C(C)C)NC(=O)[C@H](CCCNC(=N)N)NC(=O)[C@H](C(C)C)NC(=O)[C@H](CC(C)C)NC(=O)[C@H](C)NC(=O)[C@H](CCCNC(=N)N)NC(=O)[C@H](C(C)C)NC(=O)[C@H](Cc2ccccc2)NC(=O)[C@H](Cc2c[nH]cn2)NC(=O)[C@H](Cc2c[nH]cn2)NC(=O)CNC1=O	Relaxin receptor 2 (RXFP2, Homo sapiens, UniProt Q8WXD0)	ligand displacement in cells		Ki	3.63 nM
COc1cc(N)c(Cl)cc1C(=O)NC1CCN(CCCOc2ccc(F)cc2)CC1OC (stereo not shown)	DRD3	ligand displacement, radioligand		IC50	6320 nM
O=C(O)[C@H]1O[C@@H](Oc2cc(O)cc(/C=C/c3ccc(O)cc3)c2)[C@H](O)[C@@H](O)[C@@H]1O	Cannabinoid receptor 1 (Cnr1, Mus musculus, UniProt P47746)	ligand displacement, radioligand	cell membranes	Ki	> 100000 nM
